Assays:
B16 [1] = experiment: Tumor Growth Inhibitory effect (TGIR) on mice subcutaneously inoculated with B16 cells (compound plus MMC); assay type: functional, Mus musculus; design: concentration or dose not given beside the values
In short: (§1)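 Groups of six female BDF1 mice received B16 melanoma (1 × 10^6 cells/mouse) s.c. on day 0. AGL analogues were given i.v. at 100 μg/kg on days 1, 5 and 9, and MMC at 5 mg/kg i.p. on day 1; controls were untreated. Tumor volume (length × width × height/2, by callipers) was read on days 8, 12, 16 and 20. TGIR = [1 − mean test volume/mean control volume] × 100, and the maximum value is reported.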

Mus musculus [2] = organism: Mus musculus; experiment: Lymphocyte Proliferation Stimulatory effect was tested on mouse spleen cells and evaluated for at 6 h [3H]TdR (tritium-thymidine) pulse and uptake into cells at 10 ng/mL; assay type: functional
In short: (§2)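 BALB/c spleen cells (2 × 10^5 cells/well, no stimulator cells) were cultured in 10% FCS RPMI 1640 with compound at 37 °C in 5% CO2 for 2–3 days. A 6 h [3H]TdR pulse followed, and uptake was counted by liquid scintillation. Run in triplicate.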

Mus musculus [3] = organism: Mus musculus; experiment: Lymphocyte Proliferation Stimulatory effect was tested on mouse spleen cells and evaluated for at 6 h [3H]TdR (tritium-thymidine) pulse and uptake into cells at 100 ng/mL; assay type: functional; in short: as §2
B16 [4] = experiment: Tumor Growth Inhibitory effect (TGIR) on mice subcutaneously inoculated with B16 cells (chemotherapeutic agent, mitomycin C (MMC)); assay type: functional, Mus musculus; design: concentration or dose not given beside the values; in short: as §1
Mus musculus [5] = organism: Mus musculus; experiment: Lymphocyte Proliferation Stimulatory effect was tested on mouse spleen cells and evaluated for at 6 h [3H]TdR (tritium-thymidine) pulse and uptake into cells at 1 ng/mL; assay type: functional; in short: as §2
B16 [6] = experiment: Tumor Growth Inhibitory effect (TGIR) on mice subcutaneously inoculated with B16 cells (compound alone (single)); assay type: functional, Mus musculus; design: concentration or dose not given beside the values; in short: as §1
Homo sapiens [7] = organism: Homo sapiens; experiment: Lymphocyte Proliferation Stimulatory effect on human umbilical cord blood at 100 ng/mL and measured for [3H]TdR (tritium-thymidine) uptake (percent of control); assay type: functional
In short: (§3)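 Mononuclear cells were isolated from human peripheral blood or umbilical cord blood and plated at 1 × 10^5 cells/well in RPMI 1640 with 10% autologous plasma, with compound. After 4 days of incubation, a 6 h [3H]TdR pulse was given and uptake was counted by scintillation. Run in triplicate.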

Homo sapiens [8] = organism: Homo sapiens; experiment: Lymphocyte Proliferation Stimulatory effect on human peripheral blood at 100 ng/mL and measured for [3H]TdR (tritium-thymidine) uptake (percent of control); assay type: functional; in short: as §3
Mus musculus [9] = experiment: Compound is administered at days 6, 10, and 14.Tumor volume of each mouse is measured on days 8, 12, 16 and 20(compound plus MMC); assay type: functional
Homo sapiens [10] = organism: Homo sapiens; experiment: Lymphocyte Proliferation Stimulatory effect on human peripheral blood at 10 ng/mL and measured for [3H]TdR (tritium-thymidine) uptake (percent of control); assay type: functional; in short: as §3
Mus musculus [11] = organism: Mus musculus; experiment: Lymphocyte Proliferation Stimulatory effect on Allogenic MLR at 0.1 ng/mL and measured for [3H]TdR (tritium-thymidine) uptake (percent of control); assay type: functional
In short: (§4)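 Responders were BALB/c spleen cells and stimulators were C57BL/6 spleen cells pretreated with MMC (50 μg/mL, 30 min). Both were plated at 1 × 10^5 cells in 10% FCS RPMI 1640, with compounds added at plating. Culture was at 37 °C in 5% CO2 for 2–3 days, then a 6 h [3H]TdR pulse with scintillation counting. Run in triplicate.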

Homo sapiens [12] = organism: Homo sapiens; experiment: Lymphocyte Proliferation Stimulatory effect on human umbilical cord blood at 1 ng/mL and measured for [3H]TdR (tritium-thymidine) uptake (percent of control); assay type: functional; in short: as §3
Mus musculus [13] = experiment: Compound is administered at days 6, 10, and 14.Tumor volume of each mouse is measured on days 8, 12, 16 and 20(compound alone (single)); assay type: functional
Homo sapiens [14] = organism: Homo sapiens; experiment: Lymphocyte Proliferation Stimulatory effect on human peripheral blood at 1 ng/mL and measured for [3H]TdR (tritium-thymidine) uptake (percent of control); assay type: functional; in short: as §3
Homo sapiens [15] = organism: Homo sapiens; experiment: Lymphocyte Proliferation Stimulatory effect on human umbilical cord blood at 10 ng/mL and measured for [3H]TdR (tritium-thymidine) uptake (percent of control); assay type: functional; in short: as §3
Mus musculus [16] = organism: Mus musculus; experiment: Lymphocyte Proliferation Stimulatory effect on Allogenic MLR at 10 ng/mL and measured for [3H]TdR (tritium-thymidine) uptake (percent of control); assay type: functional; in short: as §4
Mus musculus [17] = experiment: Compound is administered at days 6, 10, and 14.Tumor volume of each mouse is measured on days 8, 12, 16 and 20(chemotherapeutic agent, mitomycin C (MMC)); assay type: functional
Mus musculus [18] = organism: Mus musculus; experiment: Lymphocyte Proliferation Stimulatory effect on Allogenic MLR at 100 ng/mL and measured for [3H]-TdR (tritium-thymidine) uptake (percent of control); assay type: functional; in short: as §4
Mus musculus [19] = organism: Mus musculus; experiment: Lymphocyte Proliferation Stimulatory effect on Allogenic MLR at 1 ng/mL and measured for [3H]TdR (tritium-thymidine) uptake (percent of control); assay type: functional; in short: as §4

Structure (SMILES) | Control (B16 [1]) | Control (Mus musculus [2]) | Control (Mus musculus [3]) | Tumor growth inhibition ratio (max TGIR) (B16 [4]) | Control (Mus musculus [5]) | Control (B16 [6]) | Control (Homo sapiens [7]) | Control (Homo sapiens [8]) | Control (Mus musculus [9]) | Control (Homo sapiens [10]) | Control (Mus musculus [11]) | Control (Homo sapiens [12]) | Control (Mus musculus [13]) | Control (Homo sapiens [14]) | Control (Homo sapiens [15]) | Control (Mus musculus [16]) | Control (Mus musculus [17]) | Control (Mus musculus [18]) | Control (Mus musculus [19])
CCCCCCCCCCCCCCCCCCCCCCCC(=O)N[C@H](CCCCCCCCCCCCCCCC)CO[C@H]1O[C@@H](CO)[C@H](O)[C@H](O)[C@@H]1O | 91.4% | 100% | 147% | 80% | 90% | 40.7% | – | – | – | – | – | – | – | – | – | – | – | – | –
CCCCCCCCCCCCCCCCCCCCCCCC[C@@H](O)C(=O)N[C@@H](CO[C@H]1O[C@@H](CO)[C@H](O)[C@H](O)[C@@H]1O)[C@H](O)[C@H](O)CCCCCCCCCCCCCC | 97.7% | 437% | 620% | 87.3% | 203% | 92.8% | 586% | 470% | 85% | 352% | 118% | 382% | 69.8% | 332% | 582% | 250% | 67.6% | 280% | 180%
CCCCCCCCCCCCCCCCCCCCCC[C@@H](O)C(=O)N[C@@H](CO[C@H]1O[C@@H](CO)[C@H](O)[C@H](O)[C@@H]1O)[C@H](O)[C@H](O)CCCCCCCCCCCCCC | 91.9% | 1405% | 1552% | 64% | 1060% | 57.9% | – | – | – | – | – | – | – | – | – | – | – | – | –
CCCCCCCCCCCCCCC[C@@H](O)[C@H](CO[C@H]1O[C@@H](CO)[C@H](O)[C@H](O)[C@@H]1O)NC(=O)CCCCCCCCCCCCC | 84.4% | 1010% | 1664% | 64.1% | 249% | 54.2% | – | – | – | – | – | – | – | – | – | – | – | – | –
CCCCCCCCCCCCCCCCCCCCCC(=O)N[C@@H](CO[C@H]1O[C@@H](CO)[C@H](O)[C@H](O)[C@@H]1O)[C@H](O)CCCCCCCCCCCCCCC | 85% | 992% | 875% | 39.4% | 378% | 56.9% | – | – | – | – | – | – | – | – | – | – | – | – | –
CCCCCCCCCCCCCCCCCCCCCCCC[C@@H](O)C(=O)N[C@@H](CO[C@H]1O[C@@H](CO)[C@H](O)[C@H](O)[C@@H]1O)[C@H](O)CCCCCCCCCCCCCCC | – | – | – | – | – | – | 362% | – | – | – | – | 210% | – | – | 238% | – | – | – | –
CCCCCCCCCCCCCCCCCCCCCC[C@@H](O)C(=O)N[C@@H](CO[C@H]1O[C@@H](CO)[C@H](O)[C@H](O)[C@@H]1O)[C@H](O)[C@H](O)CCCCCCC | 85.1% | 541% | 936% | 46.5% | 196% | 46.2% | – | – | – | – | – | – | – | – | – | – | – | – | –
CCCCCCCCCCCCCCCCCCCCCC[C@@H](O)C(=O)N[C@@H](CO[C@H]1O[C@@H](CO)[C@H](O)[C@H](O)[C@@H]1O)[C@H](O)[C@H](O)CCCCCCCCCCCCC | 90.6% | 1491% | 1202% | 61.5% | 520% | 82.4% | – | – | – | – | – | – | – | – | – | – | – | – | –
CCCCCCCCCCCCCCCCCCCCCC[C@@H](O)C(=O)N[C@@H](CO[C@H]1O[C@@H](CO)[C@H](O)[C@H](O)[C@@H]1O)[C@H](O)CCCCCCCCCCCCCCC | 98.5% | 898% | 872% | 70.7% | 397% | 81.3% | – | – | – | – | – | – | – | – | – | – | – | – | –

— ChEMBL document CHEMBL1128398, “Structure-activity relationship of alpha-galactosylceramides against B16-bearing mice” (1995)
